Among the data in PubChem BioAssay AID652011 (Sanford-Burnham Center for Chemical Genomics, 2013) are inhibition values, retold here.

The target in this test is Endothelial PAS domain-containing protein 1 (Homo sapiens) (UniProt Q99814). In words: HIF reporter inhibition across pancreatic and renal lines – cell-based, luminescence, MIAPaCa-2, 786-0, panel, SAR follow-up (AID 652011). To be noted: MIAPaCa-2/PANC HIF reporter, luciferase luminescence, desferoxamine, overnight, HIF2a PANC, run 1; at 99 µM (top of the series). An outline of the steps: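 Probe or stimulus – desferoxamine stimulus · Times – overnight compound incubation at 37 °C, 10 min reagent · Doses – compounds from 10 mM and 0.3125 mM stocks, 1% DMSO final · Technique – luminescence, One-Glo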
Endothelial PAS domain-containing protein 1 (Homo sapiens), sequence (Q99814 whole entry, looked up, the tested form may be a part): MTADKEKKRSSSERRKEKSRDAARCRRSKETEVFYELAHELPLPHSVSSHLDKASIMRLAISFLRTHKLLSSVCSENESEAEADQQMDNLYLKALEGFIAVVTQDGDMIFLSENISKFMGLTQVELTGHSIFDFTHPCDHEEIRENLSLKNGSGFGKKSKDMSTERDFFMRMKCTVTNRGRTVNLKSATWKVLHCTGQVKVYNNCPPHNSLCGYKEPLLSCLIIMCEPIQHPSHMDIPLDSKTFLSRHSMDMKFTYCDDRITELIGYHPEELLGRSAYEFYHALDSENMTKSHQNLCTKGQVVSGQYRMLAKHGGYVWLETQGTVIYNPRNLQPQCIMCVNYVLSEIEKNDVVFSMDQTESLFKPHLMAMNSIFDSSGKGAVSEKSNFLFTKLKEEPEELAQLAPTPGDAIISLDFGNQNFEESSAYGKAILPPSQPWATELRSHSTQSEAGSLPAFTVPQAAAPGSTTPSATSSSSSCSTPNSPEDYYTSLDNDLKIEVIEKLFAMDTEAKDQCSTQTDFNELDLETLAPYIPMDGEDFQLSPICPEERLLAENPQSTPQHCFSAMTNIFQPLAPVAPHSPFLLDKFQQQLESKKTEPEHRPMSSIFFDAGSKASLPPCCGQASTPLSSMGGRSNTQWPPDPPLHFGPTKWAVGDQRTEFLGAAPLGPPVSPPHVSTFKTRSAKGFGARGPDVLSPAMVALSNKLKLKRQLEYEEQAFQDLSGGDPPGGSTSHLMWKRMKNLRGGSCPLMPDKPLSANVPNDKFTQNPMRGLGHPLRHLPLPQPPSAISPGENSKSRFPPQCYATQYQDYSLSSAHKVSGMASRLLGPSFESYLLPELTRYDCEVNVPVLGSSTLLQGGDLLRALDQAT

Several values for one entry are separate records, joined by “and”; a condition that tells them apart may be missing. Equal values may be shown once.

As a reminder, the inhibition is the relative decrease from the control value, in per cent. As for `CCOc1ccc(-c2noc(CCC(=O)O)n2)cc1`, the inhibition was 109%.
For `CC(C)c1ccc(-c2noc(CCC(=O)NC3CC3)n2)cc1`, the inhibition was -39.8%.
The same measure for `CCCNC(=O)CCc1nc(-c2ccc(C(C)(C)C)cc2)no1`: 7.88%; for `CNC(=O)CCc1nc(-c2ccc(OC)cc2)no1`: 36.2%.
The same measure for `CCNC(=O)CCc1nc(-c2ccccc2)no1`: 21.2%; for `CC(C)(C)c1ccc(-c2noc(CCC(=O)N3CCOCC3)n2)cc1`: -33.9%.
Next, `CCNC(=O)CCc1nc(-c2cccc(F)c2)no1`: 19.4%; `CCNC(=O)CCc1nc(-c2cccc(OC)c2)no1`: 27.9%; `CNC(=O)CCc1nc(-c2ccc(C)cc2)no1`: 40.9%.
On to `CC(C)(C)c1ccc(-c2noc(CCC(N)=O)n2)cc1`, for which the inhibition was 115% and 99.9%.
Next, `CC(C)c1ccc(-c2noc(CCC(=O)NC(C)(C)C)n2)cc1`: 57.4%; `CC(C)(C)c1ccc(-c2noc(CCC(=O)N3CCCCC3)n2)cc1`: 103%.
Next, `CCc1ccc(-c2noc(CCC(=O)NC)n2)cc1`: 1.82%; `CCNC(=O)CCc1nc(-c2ccc(OCC)cc2)no1`: -27.3%.
The same measure for `CC(C)(C)c1ccc(-c2noc(CCC(=O)NCc3ccco3)n2)cc1`: 86.1% and 78.5%; for `CNC(=O)CCc1nc(-c2ccc(Cl)cc2)no1`: 13.4%; for `CC(C)(C)c1ccc(-c2noc(CCC(=O)Nc3cccc([N+](=O)[O-])c3)n2)cc1`: 89.8%.
Regarding `CCC(C)NC(=O)CCc1nc(-c2ccc(C(C)(C)C)cc2)no1` (stereo not given), the inhibition was -20.2%.
The same measure for `CN(C)C(=O)CCc1nc(-c2ccc(C(C)(C)C)cc2)no1`: -71.1% and 11.2%.
The same measure for `CCNC(=O)CCc1nc(-c2c(Cl)cccc2Cl)no1`: 53.6%; for `CCN(CC)C(=O)CCc1nc(-c2ccc(C(C)(C)C)cc2)no1`: 44.3% and 43.4%; for `CNC(=O)CCc1nc(-c2ccccc2)no1`: 11.4% and 50.7%.
Consider `CCNC(=O)CCc1nc(-c2ccccc2C)no1`, for which the inhibition was found to be 27.8%.
Take `CC(C)(C)NC(=O)CCc1nc(-c2ccc(C(C)(C)C)cc2)no1`: the inhibition is 83.8%.
The same measure for `CCC(C)NC(=O)CCc1nc(-c2ccc(C(C)C)cc2)no1` (stereo not given): 12.1%; for `CCOc1ccccc1NC(=O)CCc1nc(-c2ccc(C(C)(C)C)cc2)no1`: 117%.
For the compound `CC(C)(C)c1ccc(-c2noc(CCC(=O)NCC3CCCO3)n2)cc1` (stereo not given), the inhibition was 53.5%.
The same measure for `CC(C)(C)c1ccc(-c2noc(CCC(=O)NC3CCCC3)n2)cc1`: 94.6%.
Next, `COc1ccccc1NC(=O)CCc1nc(-c2ccc(C(C)(C)C)cc2)no1`: 115%; `CCOc1ccc(-c2noc(CCC(=O)NC)n2)cc1`: 112%.
